Laboratory results reported in ChEMBL document CHEMBL1152709, “Tricyclic HIV integrase inhibitors: VI. SAR studies of 'benzyl flipped' C3-substituted pyrroloquinolines” (Bioorg Med Chem Lett, 2009).

Legend:
[1] = system: Human immunodeficiency virus 1; experiment: Antiviral activity against HIV1 3B infected in human MT2 cells after 5 days by cell-titer assay in presence of 10% FBS; assay type: functional, organism-based; settings: Human immunodeficiency virus 1, 3B, MT2, 120 h
Outline: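 MT-2 cells infected with HIV-1 IIIB (m.o.i. 0.01, 3 h), then about 1.5 × 10⁴ cells per well added to 9 concentrations of 5-fold serially diluted drug in triplicate, in culture medium with 10% FBS. Incubated 5 days at 37 °C. Viability read by CellTiter-Glo chemiluminescence after 10 min lysis at room temperature. Values are means of at least two experiments.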

[2] = target: Human immunodeficiency virus type 1 integrase (Human immunodeficiency virus 1, UniProt Q7ZJM1); experiment: Inhibition of HIV1 HXB2 integrase strand transfer activity by microtiter assay
Outline: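 Strand transfer measured in a microtiter format using DIG-tagged target DNA, detected with anti-DIG antibody–horseradish peroxidase conjugate. IC50 reported in nM as the mean of at least two experiments.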

[3] = system: Human immunodeficiency virus 1; experiment: Antiviral activity against HIV1 3B infected in human MT2 cells after 5 days by cell-titer method in presence of human serum albumin and alpha1-acid glycoprotein; assay type: functional, organism-based; settings: Human immunodeficiency virus 1, 3B, MT2, 120 h
Outline: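 Same MT-2/HIV-1 IIIB assay (m.o.i. 0.01, 5 days at 37 °C, CellTiter-Glo read-out), run in 10% FBS with or without HSA (35 mg/ml) or α1-AGP (1.5 mg/ml). The combined-protein (serum-adjusted) EC₅₀ was calculated from the EC₅₀ values with each protein alone, using an equation derived from competitive binding assumptions.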

[4] = Oral bioavailability in rat at pH 2.2; assay type: ADME, organism-based; settings: in vivo
Outline: (§1)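 Oral dosing of parent compound as a solution in EtOH, PG, PEG400 and citric acid at pH 2.2, alongside an i.v. group (pH 3.3). F (%) was calculated from p.o. versus i.v. AUC. Values are the mean of three animals per study.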

[5] = Half life in iv dosed rat at pH 3.3; assay type: ADME, organism-based; settings: in vivo
Outline: (§2)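 Parent compound given i.v. as a solution in EtOH, PG, PEG400 and citric acid at pH 3.3. Total body clearance and T½ were derived from the i.v. group. Values are the mean of three animals per study.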

[6] = Half life in iv dosed dog at pH 3.3; assay type: ADME, organism-based, Canis lupus familiaris; settings: in vivo; outline: as §2
[7] = Clearance in iv dosed rat at pH 3.3; assay type: ADME, organism-based; settings: in vivo; outline: as §2
[8] = Clearance in iv dosed dog at pH 3.3; assay type: ADME, organism-based, Canis lupus familiaris; settings: in vivo; outline: as §2
[9] = Oral bioavailability in dog at pH 2.2; assay type: ADME, organism-based, Canis lupus familiaris; settings: in vivo; outline: as §1

Human immunodeficiency virus type 1 integrase, sequence (Q7ZJM1 whole entry): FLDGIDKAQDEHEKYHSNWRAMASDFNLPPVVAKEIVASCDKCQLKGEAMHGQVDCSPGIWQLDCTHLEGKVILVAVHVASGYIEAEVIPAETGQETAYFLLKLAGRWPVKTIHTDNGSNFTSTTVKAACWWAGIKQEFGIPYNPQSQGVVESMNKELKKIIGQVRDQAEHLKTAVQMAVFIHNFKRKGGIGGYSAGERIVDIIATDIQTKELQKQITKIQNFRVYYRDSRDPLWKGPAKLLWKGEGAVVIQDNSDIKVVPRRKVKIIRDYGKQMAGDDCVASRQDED

| SMILES | EC50 [1] [nM] | IC50 [2] [nM] | EC50 [3] [nM] | bioavailability [4] [%] | half-life [5] [min] | half-life [6] [min] | clearance [7] [mL/min/kg] | clearance [8] [mL/min/kg] | bioavailability [9] [%] |
| --- | --- | --- | --- | --- | --- | --- | --- | --- | --- |
| COc1c2c(c(O)c3ncc(Cc4ccc(F)cc4)cc13)C(=O)N(C)C2 | 20 | 100 |  |  |  |  |  |  |  |
| COc1c2c(c(O)c3ncc(Cc4ccc(F)cc4)cc13)C(=O)NC2 | 16 | 14 | 27 |  |  |  |  |  |  |
| COc1c2c(c(O)c3ncc(Cc4ccc(F)cc4)cc13)C(=O)N(Cc1ccc(F)cc1)C2 | 105 | 600 |  |  |  |  |  |  |  |
| CN1Cc2c(c(O)c3ncc(Cc4ccc(F)cc4)cc3c2N(C)S(C)(=O)=O)C1=O | 2 | 80 | 7 | 12 | 24 | 264 | 8.17 | 2.17 | 47 |
| CN1Cc2c(c(O)c3ncc(Cc4ccc(F)c(Cl)c4)cc3c2N(C)S(C)(=O)=O)C1=O | 1.1 | 265 | 35 | 11 | 102 | 528 | 3.67 | 2 | 60 |
